Measurements taken from ChEMBL document CHEMBL1156988, “Synthesis and antibacterial studies of binaphthyl-based tripeptoids. Part 1” (2010).

Assays:
[1] = test system: Enterococcus faecium; assay: Antibacterial activity against vancomycin-resistant Enterococcus faecium 987 after 24 hrs; conditions: Enterococcus faecium, 987, 24 h
[2] = test system: Enterococcus faecium; assay: Antibacterial activity against vancomycin sensitive clinical isolate Enterococcus faecium after 24 hrs; format: functional
[3] = test system: Staphylococcus aureus; assay: Antibacterial activity against methicillin-resistant Staphylococcus aureus ATCC 43300 after 24 hrs; format: functional; conditions: ATCC 43300, 24 h
Procedure, shortened: (§1)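 Broth microdilution in cation-adjusted Mueller Hinton II broth, inoculum 1 × 10^6 CFU/mL. Inoculum was added 1:1 to twofold serial compound dilutions in triplicate wells. Plates were incubated 24 h at 37 °C. MIC was taken as the lowest dilution giving complete growth inhibition. Strains: wild type ATCC 6538P, Mu50 ATCC 700699, MRSA ATCC 43300.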

[4] = test system: Enterococcus faecium; assay: Antibacterial activity against vancomycin-resistant clinical isolate Enterococcus faecium after 24 hrs; format: functional
[5] = test system: Staphylococcus aureus; assay: Antibacterial activity against Staphylococcus aureus 6538P after 24 hrs; format: functional
Procedure, shortened: (§2)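 Micro-broth dilution in cation-adjusted Mueller Hinton II broth, inoculum 1 × 10^6 CFU per mL, added to triplicate wells of twofold serially diluted compound. Incubated 24 h at 37 °C. MIC taken as the lowest dilution giving complete growth inhibition.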

[6] = test system: Enterococcus faecium; assay: Antibacterial activity against vancomycin-resistant Enterococcus faecium 243 after 24 hrs; conditions: Enterococcus faecium, 243, 24 h
[7] = test system: Enterococcus faecium; assay: Antibacterial activity against vancomycin-resistant Enterococcus faecium 449 after 24 hrs; conditions: Enterococcus faecium, 449, 24 h
[8] = test system: Staphylococcus aureus; assay: Antibacterial activity against vancomycin intermediate Staphylococcus aureus after 24 hrs; format: functional
Procedure, shortened: as §1

[9] = test system: Staphylococcus epidermidis; assay: Antibacterial activity against Staphylococcus epidermidis ATCC 700562 after 24 hrs; format: functional; conditions: ATCC 700562, 24 h
Procedure, shortened: as §2

[10] = test system: Staphylococcus aureus; assay: Antibacterial activity against methicillin sensitive Staphylococcus aureus after 24 hrs; format: functional
Procedure, shortened: as §1

[11] = test system: Enterococcus faecium; assay: Antibacterial activity against vancomycin-resistant Enterococcus faecium 820 after 24 hrs; conditions: Enterococcus faecium, 820, 24 h

SMILES: CC(C)CCOc1ccc2ccccc2c1-c1c(OCC(=O)N[C@H](CCCCN)C(=O)N[C@@H](CCCNC(=N)N)C(=O)N[C@H](CC(C)C)C(=O)OCc2ccccc2)ccc2ccccc12.Cl.Cl
- MIC [1]: 15.6 µg/mL
- MIC [2]: 16 µg/mL
- MIC [3]: 6 µg/mL
- MIC [4]: 2 µg/mL
- MIC [5]: 3.9 µg/mL
- MIC [6]: 15.6 µg/mL
- MIC [7]: 15.6 µg/mL
- MIC [8]: 6 µg/mL
- MIC [9]: 3 µg/mL
- MIC [10]: 6 µg/mL
- MIC [11]: 7.8 µg/mL
